The assay can be described thus: suppressors of cytokine-driven caspase-3/7 activity, dose response, orthogonal assay for beta-cell apoptosis inhibitor project, INS-1E rat cells, dry powder, set 2 (AID 488936). Particulars: INS-1E cytokine-induced caspase-3/7 luminescence, 48 h. In outline:
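reagent = cytokine mix of IFN-gamma 50, TNF-alpha 25, IL-1β 10 ng/mL | material = rat INS-1E insulinoma beta cells, cytokine-induced apoptosis model | incubation = 48 h cytokine and compound exposure, 1 h detection | technique = Caspase-Glo 3/7 luminescence | evaluation = Caspase-3/7 IC50 from dose-response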

Activity calls are given as the source filed them.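 The calls were made as follows: active = compounds lowering caspase luminescence whose fitted AC50 is at most ten times their top valid dose; inconclusive = flat partial inhibition or a poor quality curve fit; inactive = the rest.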

Regarding `COc1ccc(S(=O)(=O)N(C)C[C@@H]2Oc3c(NC(=O)Nc4cccc5ccccc45)cccc3C(=O)N([C@@H](C)CO)C[C@@H]2C)cc1`, the activity change, negative = inhibition (at 26 µM (top of the series)) is -6.51% (inactive).
Same read-out and setting: to `C[C@@H]1CN([C@@H](C)CO)C(=O)c2cccc(NC(=O)Nc3cccc4ccccc34)c2O[C@H]1CN(C)S(=O)(=O)c1ccc(OC(F)(F)F)cc1` belongs 100% (inactive); to `C[C@@H]1CN([C@@H](C)CO)C(=O)c2cccc(NC(=O)Nc3cccc4ccccc34)c2O[C@H]1CN(C)C(=O)Nc1ccc2c(c1)OCO2`, 32.4% (inactive); to `Cc1noc(C)c1NC(=O)N(C)C[C@@H]1Oc2c(NC(=O)Nc3cccc4ccccc34)cccc2C(=O)N([C@@H](C)CO)C[C@H]1C`, -0.569% (inactive).
As for `COc1ccc(S(=O)(=O)N(C)C[C@@H]2Oc3c(NC(=O)NC(C)C)cccc3C(=O)N([C@@H](C)CO)C[C@H]2C)cc1`, the activity change, negative = inhibition (at 26 µM (top of the series)) was -8.08% (inactive).
Consider `C[C@@H]1CN([C@@H](C)CO)C(=O)c2cccc(NC(=O)Nc3cccc4ccccc34)c2O[C@H]1CN(C)S(=O)(=O)c1cn(C)cn1`, for which the activity change, negative = inhibition (at 26 µM (top of the series)) was -1.53% (inactive).
Turning to `C[C@@H]1CN([C@@H](C)CO)C(=O)c2cccc(NC(=O)Nc3cccc4ccccc34)c2O[C@H]1CN(C)S(=O)(=O)c1ccc(Cl)cc1`, under “at 26 µM (top of the series)”, the activity change, negative = inhibition is 6.46% (inactive).
`COc1ccc(S(=O)(=O)N(C)C[C@@H]2Oc3c(NC(=O)C4CCOCC4)cccc3C(=O)N([C@@H](C)CO)C[C@H]2C)cc1`: the activity change, negative = inhibition (at 23.5 µM (top of the series)) was -8.46% (inactive).
In the case of `C[C@@H]1CN([C@@H](C)CO)C(=O)c2cccc(NC(=O)Nc3ccccc3)c2O[C@H]1CN(C)S(=O)(=O)c1ccc(F)cc1`, the activity change, negative = inhibition (at 26 µM (top of the series)) was -13.5% (inactive).
Regarding `Cc1ccc(S(=O)(=O)N(C)C[C@@H]2Oc3c(NC(=O)Nc4cccc5ccccc45)cccc3C(=O)N([C@H](C)CO)C[C@H]2C)cc1`, the activity change, negative = inhibition (at 23.5 µM (top of the series)) is -12.7% (inactive).
As for `COc1ccc(S(=O)(=O)N(C)C[C@@H]2Oc3c(NC(=O)Nc4c(C)noc4C)cccc3C(=O)N([C@@H](C)CO)C[C@H]2C)cc1`, the activity change, negative = inhibition (at 26 µM (top of the series)) was -11.7% (inactive).
For the molecule `Cc1ccc(S(=O)(=O)N(C)C[C@@H]2Oc3c(NC(=O)Nc4cccc5ccccc45)cccc3C(=O)N([C@@H](C)CO)C[C@H]2C)cc1`, the activity change, negative = inhibition (at 26 µM (top of the series)) is 11.5% (inactive).
For the molecule `C[C@@H]1CN([C@@H](C)CO)C(=O)c2cccc(NC(=O)Nc3ccccc3)c2O[C@H]1CN(C)S(=O)(=O)c1ccc(Cl)cc1`, the activity change, negative = inhibition (at 26 µM (top of the series)) was -7.25% (inactive).
`COc1ccc(S(=O)(=O)N(C)C[C@@H]2Oc3c(NC(=O)Nc4cccc5ccccc45)cccc3C(=O)N([C@@H](C)CO)C[C@H]2C)cc1C`: where the note is “at 12 µM (top of the series)”, the activity change, negative = inhibition was -20.2% (inactive).
Take `C[C@@H]1CN([C@@H](C)CO)C(=O)c2cccc(NC(=O)Nc3cccc4ccccc34)c2O[C@H]1CN(C)C(=O)Nc1ccccc1`: the activity change, negative = inhibition (at 23.5 µM (top of the series)) was 14.9% (inactive).
For `C[C@@H]1CN([C@@H](C)CO)C(=O)c2cccc(NC(=O)Nc3cccc4ccccc34)c2O[C@H]1CN(C)C(=O)Nc1ccc(C(F)(F)F)cc1`, where the note is “at 23.5 µM (top of the series)”, the activity change, negative = inhibition is 45.3% (inactive).
As for `COc1ccc(S(=O)(=O)N(C)C[C@H]2Oc3c(NC(=O)Nc4cccc5ccccc45)cccc3C(=O)N([C@H](C)CO)C[C@H]2C)cc1`, the activity change, negative = inhibition (at 26 µM (top of the series)) was -14.4% (inactive).
On the same count and under the same terms, as for `COc1ccc(S(=O)(=O)N(C)C[C@@H]2Oc3c(NC(=O)Nc4cccc5ccccc45)cccc3C(=O)N([C@@H](C)CO)C[C@H]2C)cc1Cl`, the figure is 12.6% (inactive); as for `CNC[C@@H]1Oc2c(NC(=O)Nc3cccc4ccccc34)cccc2C(=O)N([C@@H](C)CO)C[C@H]1C`, -6.33% (inactive).
Consider `C[C@@H]1CN([C@@H](C)CO)C(=O)c2cccc(NS(=O)(=O)c3ccccc3)c2O[C@H]1CN(C)Cc1ccc(C(F)(F)F)cc1`, for which the activity change, negative = inhibition (at 26 µM (top of the series)) was 7.22% (inactive).
For the molecule `C[C@@H]1CN([C@@H](C)CO)C(=O)c2cccc(NC(=O)Nc3cccc4ccccc34)c2O[C@H]1CN(C)S(=O)(=O)c1ccc2c(c1)OCCCO2`, under “at 26 µM (top of the series)”, the activity change, negative = inhibition is 0.778% (inactive).
For the molecule `COc1ccc(S(=O)(=O)N(C)C[C@@H]2Oc3c(NC(=O)Nc4ccc(F)cc4)cccc3C(=O)N([C@H](C)CO)C[C@H]2C)cc1`, the activity change, negative = inhibition (at 26 µM (top of the series)) is -6.01% (inactive).
On to `COc1ccc(S(=O)(=O)N(C)C[C@@H]2Oc3c(NC(=O)Nc4ccc(C(F)(F)F)cc4)cccc3C(=O)N([C@@H](C)CO)C[C@H]2C)cc1`, for which the activity change, negative = inhibition (at 26 µM (top of the series)) is 13.3% (inactive).
Still for that read-out and setting: to `C[C@@H]1CN([C@@H](C)CO)C(=O)c2cccc(NC(=O)Nc3cccc4ccccc34)c2O[C@H]1CN(C)S(C)(=O)=O` belongs -7.6% (inactive); to `C[C@@H]1CN([C@@H](C)CO)C(=O)c2cccc(NC(=O)Nc3cccc4ccccc34)c2O[C@H]1CN(C)S(=O)(=O)c1ccc(F)cc1`, 4.91% (inactive); to `COc1ccc(S(=O)(=O)N(C)C[C@@H]2Oc3c(NC(=O)Nc4cccc5ccccc45)cccc3C(=O)N([C@@H](C)CO)C[C@H]2C)cc1`, -10.2% (inactive).
Same read-out and setting: to `C[C@@H]1CN([C@@H](C)CO)C(=O)c2cccc(NC(=O)Nc3cccc4ccccc34)c2O[C@H]1CN(C)C(=O)Nc1ccc(F)cc1` belongs 19.9% (inactive).
Still for that read-out and setting: as for `Cc1ccc(S(=O)(=O)N(C)C[C@@H]2Oc3c(NC(=O)Nc4ccccc4)cccc3C(=O)N([C@H](C)CO)C[C@H]2C)cc1`, the figure is -10.7% (inactive); as for `COc1ccc(S(=O)(=O)N(C)C[C@@H]2Oc3c(NC(=O)c4cccc5ccccc45)cccc3C(=O)N([C@@H](C)CO)C[C@H]2C)cc1`, -10.7% (inactive).
Take `COc1ccc(S(=O)(=O)N(C)C[C@@H]2Oc3c(NC(=O)c4ccc(-c5nccs5)cc4)cccc3C(=O)N([C@@H](C)CO)C[C@H]2C)cc1`: the activity change, negative = inhibition (at 26 µM (top of the series)) is 6.99% (inactive).
With `COc1ccc(S(=O)(=O)N(C)C[C@@H]2Oc3c(NC(=O)c4nc5ccccc5s4)cccc3C(=O)N([C@@H](C)CO)C[C@H]2C)cc1`, the activity change, negative = inhibition (at 26 µM (top of the series)) was -4.53% (inactive).
Consider `C[C@@H]1CN([C@@H](C)CO)C(=O)c2cccc(NC(=O)Nc3cccc4ccccc34)c2O[C@H]1CN(C)S(=O)(=O)c1ccc2c(c1)OCO2`, for which the activity change, negative = inhibition (at 26 µM (top of the series)) was -4.01% (inactive).
On to `COc1ccc(S(=O)(=O)N(C)C[C@@H]2Oc3c(NC(=O)Nc4ccc(F)cc4)cccc3C(=O)N([C@@H](C)CO)C[C@H]2C)cc1`, for which the activity change, negative = inhibition (at 23.5 µM (top of the series)) was -9.69% (inactive).
For `COc1cccc(S(=O)(=O)N(C)C[C@@H]2Oc3c(NC(=O)Nc4cccc5ccccc45)cccc3C(=O)N([C@@H](C)CO)C[C@H]2C)c1`, the activity change, negative = inhibition (at 26 µM (top of the series)) is 14.2% (inactive).
Regarding `COc1ccc(S(=O)(=O)N(C)C[C@@H]2Oc3c(NS(=O)(=O)c4ccccc4)cccc3C(=O)N([C@@H](C)CO)C[C@H]2C)cc1`, the activity change, negative = inhibition (at 26 µM (top of the series)) is -6.46% (inactive).
Turning to `COc1ccc(S(=O)(=O)N(C)C[C@@H]2Oc3c(NC(=O)Nc4ccccc4)cccc3C(=O)N([C@H](C)CO)C[C@H]2C)cc1`, the activity change, negative = inhibition (at 26 µM (top of the series)) is -7.43% (inactive).
As to `COc1ccc(NC(=O)N(C)C[C@@H]2Oc3c(NC(=O)Nc4cccc5ccccc45)cccc3C(=O)N([C@@H](C)CO)C[C@H]2C)cc1`, the activity change, negative = inhibition (at 26 µM (top of the series)) was 18.3% (inactive).

For the origin of these results see PubChem BioAssay AID488936 (Broad Institute, 2010).
